A selection: hits, their analogues and other compounds. The true share with any hit is near 3.8%.
KCNQ1 inh: inhibitors of human KCNQ1 potassium channel | P51787 | AID 2642 | 310,000 compounds, 1.3% hits | CHO-K1 KCNQ1, FluxOR thallium flux fluorescence; hits give high values | B-score at 10 µM;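 active = compounds whose thallium flux B-score, printed positive for inhibition, exceeds three library SD while starting fluorescence stays within three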;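 note: channel opened by potassium depolarization with thallium stimulus after 20 min compound exposure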
KCNQ1 act: potentiates or activates the human KCNQ1 potassium channel; CHO-K1 KCNQ1, thallium flux FluxOR fluorescence; hits give high values; B-score at 10 µM; 310,000 compounds, 0.35% hits;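 active = fluorescence ratio B-score, a plate-corrected score, at least three library SD, with initial intensity B-score within 5 SD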
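assay system = CHO-K1 cells stably expressing KCNQ1 | medium = assay buffer, equal DMSO in all wells | timing = 37 °C overnight plating, 90-min dark dye load, 20-min compound pretreatment | measured by = kinetic FluxOR thallium fluorescence, 10-s 1-Hz baseline, 110-s post-stimulus read | measure = fluorescence change relative to baseline, converted to B score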
Kir21 inh: Kir2.1 (mouse) channel inhibition; P35561; HEK293-Kir2.1, FluxOR thallium flux fluorescence; hits give low values; B-score at 10 µM; 310,000 compounds, 0.85% hits; AID 1672;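 active = fluorescence ratio B-score at or below minus 3 SD of library scores, with starting-brightness B-score within 2 SD, cut at about -4.2 in these data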;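 note: channel flux triggered by added potassium and thallium sulfate stimulus; B-score of peak minus minimum fluorescence over baseline after thallium stimulus; more negative B-score means stronger Kir2.1 block with less thallium influx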
KCNK9 block: inhibitors of human KCNK9 two-pore domain potassium channel; Q9NPC2; HEK293 KCNK9, FluxOR thallium flux fluorescence; hits give low values; B-score at 10 µM; 310,000 compounds, 1.2% hits; AID 488922;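 active = ratio B-score over 3 SD below the library mean, with starting fluorescence within 5 SD of its mean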;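 note: negative B-score means less thallium flux so channel inhibition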
KCNK3 block: human KCNK3 channel inhibition, primary screen. O14649. 340,000 compounds, 0.84% hits. AID 602410. CHO-KCNK3 thallium flux, FluxOR fluorescence; hits give low values. B-score at 10 µM;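 active = B-score under library mean minus 4 SD, starting fluorescence ratio at most library mean plus 5 SD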;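 note: more negative B-score means stronger inhibition of thallium flux through KCNK3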
Target sequence (O14649 whole entry, looked up): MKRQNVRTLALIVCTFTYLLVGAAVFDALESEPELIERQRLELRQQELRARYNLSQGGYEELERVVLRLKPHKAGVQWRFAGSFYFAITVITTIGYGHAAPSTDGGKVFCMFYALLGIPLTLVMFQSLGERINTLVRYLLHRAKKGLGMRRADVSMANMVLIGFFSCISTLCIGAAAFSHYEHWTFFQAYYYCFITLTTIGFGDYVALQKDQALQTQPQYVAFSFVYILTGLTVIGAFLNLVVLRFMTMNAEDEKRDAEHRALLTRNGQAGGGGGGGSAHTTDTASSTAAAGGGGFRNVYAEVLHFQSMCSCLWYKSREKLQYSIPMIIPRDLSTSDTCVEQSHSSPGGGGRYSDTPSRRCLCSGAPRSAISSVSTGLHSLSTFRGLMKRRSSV
hERG protect: compounds protecting human hERG from proarrhythmic drug block | Q12809 | CHO-hERG, FluxOR thallium flux, dofetilide IC70 present | activation (rescue from dofetilide block), less the hit threshold, % at 10 µM | 310,000 compounds, 0.51% hits | AID 1511;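 active = activation above the mean of controls blocked by dofetilide plus 5 SD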;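 note: thallium influx through hERG after potassium depolarization seen as dye fluorescence rise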
KCNQ1 inh valid: human KCNQ1 channel inhibition, validation assay; 1,600 compounds, 93% hits; KCNQ1 cell line, FluxOR thallium flux fluorescence; shares compounds with KCNQ1 inh; inhibition, % at 10 µM;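 active = primary screen active, with duplicate mean exceeding buffer control mean plus 3 SD of buffer wells, cut at about 28% in these data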;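 note: 0% = buffer control ratio and 100% = XE991 inhibitor control ratio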
CHO Tl flux: counter-screen for KCNQ1 inhibitors: effect in parental CHO cells | shares compounds with KCNQ1 inh | parental CHO-K1, FluxOR thallium flux fluorescence ratio; hits give low values; zero means no signal rise above baseline | fluorescence ratio (Tl flux) at 10 µM | 1,600 compounds, 21% hits;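 active = mean of duplicate thallium-flux fluorescence ratios in parental host cells more than 5 SD below the buffer control mean, cut at about 0.38 in these data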;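 note: ratio is peak minus minimum fluorescence divided by baseline fluorescence; actives read low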
KCNQ1 APC inh: human KCNQ1 inhibition validated by electrophysiology. calls only at 10 µM. shares compounds with KCNQ1 inh. 490 compounds, 20% hits. KCNQ1-CHO cells, automated patch clamp current;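 active = KCNQ1 current drop exceeding 3 SD of negative control wells, seen in both duplicate runs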;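 note: steady state current during a 2 s step from -80 to +40 mV; negative values mean current inhibition and positive values mean potentiation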
KCNQ2 inh: KCNQ1 inhibitor that also blocks rat KCNQ2 channel; KCNQ2 cells, FluxOR thallium flux fluorescence; inhibition, % at 10 µM; 1,600 compounds, 71% hits; shares compounds with KCNQ1 inh;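 active = mean percent inhibition of the KCNQ2 thallium signal more than 5 SD above the buffer-only control wells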;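 note: KCNQ2 expressed in CHO cells; 0% = buffer control wells and 100% = XE-991 inhibitor control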
KCNQ1-KCNE1 inh: human KCNQ1/KCNE1 inhibition in KCNQ1 specificity screen | shares compounds with KCNQ1 inh | 1,600 compounds, 77% hits | inhibition, % at 10 µM | KCNQ1/KCNE1 cells, FluxOR thallium flux fluorescence | AID 652147;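 active = mean percent inhibition of duplicate wells above the buffer-only control mean plus 3 SD of those controls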;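 note: 0% = buffer only wells and 100% = XE-991 inhibitor control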
* = called active by the depositor.

Screening O=c1c2sc3nc(N4CCOCC4)c4c(c3c2ncn1CCc1ccccc1)CCCC4 returned KCNQ1 inh 9*, KCNQ1 act inactive, Kir21 inh 1.03, KCNK9 block inactive, KCNK3 block inactive, hERG protect -10.5, KCNQ1 inh valid 102.5*, CHO Tl flux 0.445, KCNQ1 APC inh inactive, KCNQ2 inh 92.0%* and KCNQ1-KCNE1 inh 103.0%*.
For Cc1cc(C(=O)NC2CCCc3c2cnn3-c2ccc(C)c(C)c2)n(C)n1 (centres undefined) the results were KCNQ1 inh 11*, KCNQ1 act inactive, Kir21 inh 0.38, KCNK9 block inactive, KCNK3 block inactive, hERG protect -14.7, KCNQ1 inh valid 101.5*, CHO Tl flux 0.466, KCNQ1 APC inh inactive, KCNQ2 inh 90.7%* and KCNQ1-KCNE1 inh 84.5%*.
For CS(=O)(=O)Nc1ccc(C2=NN(S(C)(=O)=O)C(c3ccc4c(c3)OCO4)C2)cc1 (centres undefined) the results were KCNQ1 inh inactive, KCNQ1 act inactive, Kir21 inh -0.29, KCNK9 block inactive, KCNK3 block inactive and hERG protect -8.5.
For Cc1cc2c(cc1C)NC(C)CC(=O)N2 (centres undefined) the results were KCNK3 block inactive.
CCC(Cc1ccccc1)NC(=O)CCn1cccc1 (centres undefined) was read as KCNQ1 inh inactive, KCNQ1 act inactive, Kir21 inh -0.52, KCNK9 block inactive, KCNK3 block inactive and hERG protect -11.8.
c1ccc(CN2CCN(c3ncnc4c3[nH]c3ccccc34)CC2)cc1 was read as KCNQ1 inh 7*, KCNQ1 act inactive, Kir21 inh -0.57, KCNK9 block inactive, KCNK3 block inactive, hERG protect -27.8, KCNQ1 inh valid 131.5*, CHO Tl flux 0.445, KCNQ2 inh 120.3%* and KCNQ1-KCNE1 inh 81.5%*.
Screening COc1cccc(N2CCN(c3ncnc4c3[nH]c3ccccc34)CC2C)c1 (centres undefined) returned KCNQ1 inh 12*, KCNQ1 act inactive, Kir21 inh 1.96, KCNK9 block inactive, hERG protect -34.8, KCNQ1 inh valid 142.5*, CHO Tl flux 0.317*, KCNQ2 inh 123.7%* and KCNQ1-KCNE1 inh active.
Screening c1cncc(CNc2ncnc3sccc23)c1 returned KCNQ1 inh 10*, KCNQ1 act inactive, Kir21 inh -1.04, KCNK9 block inactive, KCNK3 block inactive, hERG protect -11.2, KCNQ1 inh valid 0.0, CHO Tl flux 0.459, KCNQ2 inh inactive and KCNQ1-KCNE1 inh inactive.
Screening CC1CCCN(S(=O)(=O)c2ccc3[nH]c4c(c3c2)CCCC4)C1 (centres undefined) returned KCNQ1 inh 12*, KCNQ1 act inactive, Kir21 inh 0.13, KCNK9 block inactive, KCNK3 block inactive, hERG protect -5.5, KCNQ1 inh valid 104.0*, CHO Tl flux 0.434, KCNQ1 APC inh inactive, KCNQ2 inh 99.0%* and KCNQ1-KCNE1 inh 130.5%*.
Screening CCCOc1ccc(-c2nnn(CC(=O)Nc3cccc(C(=O)OC)c3)n2)cc1 returned KCNQ1 inh inactive, KCNQ1 act inactive, Kir21 inh -1.61, KCNK9 block inactive, KCNK3 block inactive and hERG protect -2.8.
Screening c1ccc(-c2nc(N3CCOCC3)sc2-c2ccccc2)cc1 returned KCNQ1 inh 8*, KCNQ1 act inactive, Kir21 inh 1.18, KCNK9 block inactive, KCNK3 block inactive, hERG protect -7.5, KCNQ1 inh valid 99.0*, CHO Tl flux 0.411, KCNQ1 APC inh inactive, KCNQ2 inh 99.7%* and KCNQ1-KCNE1 inh 162.5%*.
O=C(CSc1n[nH]c(-c2ccco2)n1)Nc1ccccc1Cl was read as KCNQ1 inh inactive, KCNQ1 act inactive, Kir21 inh -0.43, KCNK9 block inactive, KCNK3 block inactive and hERG protect -7.7.
Screening Cc1nc(N2CCC(C)CC2)c2c(C)c(C(=O)Nc3ccc4c(c3)OCCO4)sc2n1 returned KCNQ1 inh 8*, KCNQ1 act inactive, Kir21 inh 0.01, KCNK9 block inactive, KCNK3 block inactive, hERG protect -10.3, KCNQ1 inh valid 112.0*, CHO Tl flux 0.423, KCNQ1 APC inh inactive, KCNQ2 inh 119.7%* and KCNQ1-KCNE1 inh 91.5%*.
For COc1ccc(NC(=O)CSCC(=O)Nc2cc(Cl)ccc2N2CCCC2)cc1 the results were KCNQ1 inh inactive, KCNQ1 act inactive, Kir21 inh -1.53, KCNK9 block inactive, KCNK3 block inactive and hERG protect -16.8.
For COc1ccc2noc3c2c1C(=O)c1ccccc1-3 the results were KCNQ1 inh 23*, KCNQ1 act inactive, Kir21 inh -15.9, KCNK9 block inactive, KCNK3 block inactive, hERG protect -49.9, KCNQ1 inh valid active, CHO Tl flux 0.0045*, KCNQ2 inh inactive and KCNQ1-KCNE1 inh inactive.
For CCC(C(=O)Nc1ccc(S(=O)(=O)N2CCN(C)CC2)cc1)c1ccccc1 (centres undefined) the results were KCNQ1 inh inactive, KCNQ1 act inactive, Kir21 inh 0.21, KCNK9 block inactive, KCNK3 block inactive and hERG protect -4.5.
COc1ccccc1N(C)S(=O)(=O)c1ccc(C)c(C(=O)NCc2ccccn2)c1 was read as KCNK3 block inactive.
S=C(NCC1CCCCC1)Nc1ccc(Oc2ccccc2)cc1 was read as KCNQ1 inh 9*, KCNQ1 act inactive, Kir21 inh -5.23, KCNK9 block inactive, KCNK3 block inactive, hERG protect -9.9, KCNQ1 inh valid 81.0*, CHO Tl flux 0.527, KCNQ2 inh 65.0%* and KCNQ1-KCNE1 inh inactive.

Source: PubChem BioAssay (Johns Hopkins Ion Channel Center)
